Source: ChEMBL document CHEMBL1145096, “Synthesis and cytotoxic activity of two novel 1-dodecylthio-2-decyloxypropyl-3-phosphatidic acid conjugates with gemcitabine and cytosine arabinoside” (J Med Chem, 2003)
pIC50: −log10 of the molar value.

What was measured:
[1] = test system: HL-60; assay: Inhibitory activity against HL-60 (human, promyelocytic leukemia) cell line; type: functional, cell-based
How it was run: (§1)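 Cells kept in log phase in RPMI-1640 with 10% FBS and 1% penicillin-streptomycin, humidified 5% CO2/95% air, 37 °C. Viability read by CellTiter 96 aqueous proliferation assay (microplate optical density). Drug-treated optical densities compared with untreated controls; IC50 obtained by nonlinear regression.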

[2] = test system: BG-1 cell line; assay: Inhibitory activity against BG-1 (human, […] adenocarcinoma) cell line; type: functional, cell-based; how it was run: as §1
[3] = test system: CEM-SS; assay: Inhibitory activity against CEM-SS (human T-4 lymphoblastoid clone) cell line; type: functional, cell-based; how it was run: as §1
[4] = test system: BXPC-3; assay: Inhibitory activity against BxPC3 (human,pancreas,adenocarcinoma) cell line; type: functional, cell-based
How it was run: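 BxPC3 grown in log phase in RPMI-1640 plus 10% FBS, 10 mM HEPES, 1.5 g/L NaHCO3, sodium pyruvate and 1% penicillin-streptomycin, at 37 °C under 5% CO2. CellTiter 96 aqueous proliferation readout by optical density. Treated wells compared with untreated controls; IC50 from nonlinear regression.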

[5] = test system: HT-29; assay: Inhibitory activity against HT-29 (human,colon,adenocarcinoma) cell line; type: functional, cell-based
How it was run: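 Colon line kept in log phase in McCoy's 5A modified medium with 10% FBS and 1% penicillin-streptomycin, 37 °C, 5% CO2 humidified. Proliferation measured by CellTiter 96 aqueous assay (optical density) against untreated cells; IC50 fitted by nonlinear regression.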

[6] = test system: HeLa; assay: Inhibitory activity against HeLa (human, epitheloid carcinoma, cervix) cell line; type: functional, cell-based
How it was run: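 HeLa maintained in log phase in DMEM, 10% FBS, 1% penicillin-streptomycin, humidified 5% CO2 at 37 °C. Growth quantified with CellTiter 96 aqueous assay by microplate optical density. Values expressed relative to untreated controls; IC50 by nonlinear regression.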

[7] = test system: MCF7; assay: Inhibitory activity against MCF-7/WT-2'' (human, breast carcinoma) cell line; type: functional, cell-based
How it was run: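 MCF7/WT-2' grown in log phase in D-MEM/F-12 with 10% FBS, 10 μg/mL insulin and 1% penicillin-streptomycin, 37 °C, 5% CO2. Read-out was CellTiter 96 aqueous proliferation assay (optical density) versus untreated control. IC50 derived by nonlinear regression.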

[8] = test system: SK-LU-1; assay: Inhibitory activity against SK-LU-1 (human,lung,adenocarcinoma) cell line; type: functional, cell-based
How it was run: (§2)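 Maintained in log phase in MEM with 10% FBS and 1% penicillin-streptomycin at 37 °C in humidified 5% CO2. Cell proliferation read with CellTiter 96 aqueous assay by optical density. Treated versus untreated control; IC50 calculated by nonlinear regression.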

[9] = test system: U373 MG; assay: Inhibitory activity against U373-MG (human, glioblastoma) cell line; type: functional, cell-based, U-373MG ATCC; how it was run: as §2
[10] = test system: SCC-25; assay: Inhibitory activity against SCC-25 (human, squamous cell carcinoma, tongue) cell line; type: functional, cell-based
How it was run: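 SCC-25 cultured in log phase in DMEM with 10% FBS, 400 ng/mL hydrocortisone and 1% penicillin-streptomycin, humidified 5% CO2/95% air, 37 °C. CellTiter 96 aqueous assay, optical density compared with untreated cells; IC50 from nonlinear regression.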

Structure (SMILES)	pIC50 [1]	pIC50 [2]	pIC50 [3]	pIC50 [4]	pIC50 [5]	pIC50 [6]	pIC50 [7]	pIC50 [8]	pIC50 [9]	pIC50 [10]
CCCCCCCCCCCCSCC(COP(=O)(O)OCC1OC(n2ccc(N)nc2=O)[C@@H](O)C1O)OCCCCCCCCCC (some centres not stated)	4.17									
CCCCCCCCCCCCSCC(COP(=O)(O)OC[C@H]1O[C@@H](n2ccc(N)nc2=O)C(F)(F)[C@@H]1O)OCCCCCCCCCC (some centres not stated)	5.74	5.74	6.22	5.80	6.12	6.16	5.76	5.95	6.54	6.23
Nc1ccn([C@@H]2O[C@H](CO)[C@@H](O)[C@@H]2O)c(=O)n1 [CYTARABINE]	6.12									
Nc1ccn([C@@H]2O[C@H](CO)[C@@H](O)C2(F)F)c(=O)n1 [GEMCITABINE]	6.48	6.17	7.52	6.80	7.37	8.10	5.78	7.26	6.89	7.33
